ChEMBL document CHEMBL3286372, “Design, synthesis and structure-activity relationship of novel semi-synthetic flavonoids as antiproliferative agents” (2014)

How the values were obtained:
[1] = Growth inhibition of human HCC2998 cells after 48 hrs by coulter counting analysis; assay type: functional; settings: HCC 2998, 48 h
Outline: (§1)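 NCI five-dose screen at 0.01-100 µM, diluted from DMSO stocks in buffered saline (final DMSO <1%). Cells at 6×10^4 cells/ml in RPMI 1640 with 10% FBS, in duplicate wells, at 37 °C under 5% CO2 for 48 h. Cells diluted tenfold in saline and Coulter-counted. GI50, TGI and LC50 taken from log concentration-growth inhibition curves.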

[2] = Growth inhibition of human UACC62 cells after 48 hrs by coulter counting analysis; assay type: functional; settings: UACC-62, 48 h
Outline: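 NCI five-dose screen, 0.01-100 µM, from DMSO stocks diluted in buffer saline (final DMSO <1%). Cells grown in RPMI 1640 + 10% FBS, seeded at 6×10^4 cells/ml, in duplicate wells. Exposure 48 h at 37 °C, 5% CO2. Cells diluted 10-fold in saline and counted by Coulter counter. GI50 derived from log concentration–percent growth inhibition curves. Controls carried matching PBS/saline/DMSO.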

NCI-H322M = assay: Growth inhibition of human NCI-H322M cells after 48 hrs by coulter counting analysis; assay type: functional
Outline: (§2)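 Five-dose NCI-60 follow-up, 0.01–100 µM, made from DMSO stock in buffered saline (final DMSO <1%), in duplicate wells. Cells in RPMI 1640 with 10% FBS at 6×10^4 cells/ml, 37 °C, 5% CO2, 48 h. Cells diluted tenfold in saline, Coulter-counted and corrected for dilution. GI50, TGI and LC50 taken from log concentration–percent growth curves.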

SF-268 = assay: Growth inhibition of human SF268 cells after 48 hrs by coulter counting analysis; assay type: functional; settings: SF-268, 48 h; outline: as §2
HT-29 = assay: Growth inhibition of human HT-29 cells after 48 hrs by coulter counting analysis; assay type: functional; settings: HT-29, 48 h; outline: as §1
A549 = assay: Growth inhibition of human A549/ATCC cells after 48 hrs by coulter counting analysis; assay type: functional; settings: A549, 48 h; outline: as §1
SK-MEL-5 = assay: Growth inhibition of human SK-MEL-5 cells after 48 hrs by coulter counting analysis; assay type: functional; settings: SK-MEL-5, 48 h; outline: as §2
CCRF-CEM [3] = assay: Growth inhibition of human CCRF-CEM cells after 48 hrs by coulter counting analysis; assay type: functional; outline: as §1
[4] = Growth inhibition of human NCI60 cells after 48 hrs by coulter counting analysis; assay type: functional; settings: NCI60, 48 h
Outline: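 Five-dose screen (0.01-100 µM, DMSO-solubilized, under 1% DMSO final), cells in RPMI 1640 + 10% FBS at 6×10^4 cells/ml, duplicate wells, 37 °C, 5% CO2, 48 h. Cells then diluted tenfold in saline and counted by Coulter counter with dilution correction. Controls held buffer/saline/DMSO at matching dilutions. GI50 derived from log concentration-percent growth inhibition curves.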

SNB-75 = assay: Growth inhibition of human SNB75 cells after 48 hrs by coulter counting analysis; assay type: functional; settings: SNB-75, 48 h; outline: as §2
[5] = Growth inhibition of human SF295 cells after 48 hrs by coulter counting analysis; assay type: functional; settings: SF-295, 48 h; outline: as §2
PC-3 = assay: Growth inhibition of human PC3 cells after 48 hrs by coulter counting analysis; assay type: functional; settings: PC-3, 48 h; outline: as §2
COLO 205 = assay: Growth inhibition of human COLO205 cells after 48 hrs by coulter counting analysis; assay type: functional; settings: COLO 205, 48 h; outline: as §1
Malme-3M = assay: Growth inhibition of human MALME-3M cells after 48 hrs by coulter counting analysis; assay type: functional; outline: as §1
HOP-62 = assay: Growth inhibition of human HOP62 cells after 48 hrs by coulter counting analysis; assay type: functional; settings: HOP-62, 48 h; outline: as §1
[6] = Growth inhibition of human MOLT4 cells after 48 hrs by coulter counting analysis; assay type: functional; settings: MOLT-4, 48 h; outline: as §2
786-0 = assay: Growth inhibition of human 786-0 cells after 48 hrs by coulter counting analysis; assay type: functional; settings: 786-0, 48 h; outline: as §1
[7] = biological target: Cyclin-dependent kinase 2/cyclin E1 (Homo sapiens) (UniProt P24864+P24941); assay: Inhibition of CDK2/Cyclin E1 (unknown origin) at 20 uM after 30 mins by scintillation counting analysis relative to control; assay type: protein-complex assay
Outline: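 Recombinant kinases, cloned, expressed and purified in-house. Radiometric ³³P-ATP assay with kinase at ~10-50 nM final and 1-5 µg peptide or protein substrate. Compound at 20 µM final, in duplicate. Reaction started by adding ATP, run 30 min at ambient temperature, then spotted on P81 phosphocellulose. Plates washed in 1% phosphoric acid and counted by scintillation. No-substrate blank subtracted. Result is mean % activity change versus DMSO control.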

MDA-MB-468 = assay: Growth inhibition of human MDA-MB-468 cells after 48 hrs by coulter counting analysis; assay type: functional; settings: MDA-MB-468, 48 h; outline: as §2
[8] = Growth inhibition of human OVCAR8 cells after 48 hrs by coulter counting analysis; assay type: functional; settings: OVCAR-8, 48 h; outline: as §2
[9] = Growth inhibition of human SF539 cells after 48 hrs by coulter counting analysis; assay type: functional; settings: SF-539, 48 h; outline: as §2
[10] = Growth inhibition of human MOLT4 cells at 10 uM after 48 hrs by sulforhodamine B assay relative to control; assay type: functional; settings: MOLT-4, 48 h, read-out: GI
Outline: (§3)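 NCI-60 primary screen at a single 10 µM dose. Continuous 48 h exposure, with growth or viability estimated by sulforhodamine B protein staining. Reported as percent growth inhibition of treated cells relative to untreated growth.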

MCF7 = assay: Growth inhibition of human MCF7 cells at 10 uM after 48 hrs by sulforhodamine B assay relative to control; assay type: functional; settings: MCF7, 48 h, read-out: GI
Outline: (§4)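 NCI-60 primary screen at a single dose of 10 µM with 48 h continuous exposure. Growth or viability read by sulforhodamine B protein staining and expressed as percent growth inhibition versus untreated cells.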

[11] = Growth inhibition of human BT549 cells after 48 hrs by coulter counting analysis; assay type: functional; settings: BT-549, 48 h; outline: as §1
NCI-H460 = assay: Growth inhibition of human NCI-H460 cells at 10 uM after 48 hrs by sulforhodamine B assay relative to control; assay type: functional; settings: NCI-H460, 48 h, read-out: GI; outline: as §3
[12] = Growth inhibition of human Hs 578T cells after 48 hrs by coulter counting analysis; assay type: functional; outline: as §1
CCRF-CEM [13] = assay: Growth inhibition of human CCRF-CEM cells at 10 uM after 48 hrs by sulforhodamine B assay relative to control; assay type: functional; settings: read-out: GI; outline: as §4
SR = assay: Growth inhibition of human SR cells after 48 hrs by coulter counting analysis; assay type: functional; outline: as §2
[14] = Growth inhibition of human UO31 cells at 10 uM after 48 hrs by sulforhodamine B assay relative to control; assay type: functional; settings: UO-31, 48 h, read-out: GI
Outline: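 NCI-60 primary single-dose screen at 10 µM with continuous 48 h exposure. Cell viability/growth read by sulforhodamine B protein staining. Reported as percent growth inhibition relative to untreated cells.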

[15] = Growth inhibition of human NCI-ADR-RES cells at 10 uM after 48 hrs by sulforhodamine B assay relative to control; assay type: functional; settings: read-out: GI; outline: as §3
[16] = read-out: LC50 (the source's name)

SMILES | GI50 [1] [µM] | GI50 [2] [µM] | GI50 (NCI-H322M) [µM] | GI50 (SF-268) [µM] | GI50 (HT-29) [µM] | GI50 (A549) [µM] | GI50 (SK-MEL-5) [µM] | GI50 (CCRF-CEM [3]) [µM] | LC50 [4] [µM] | TGI [4] [µM] | GI50 (SNB-75) [µM] | GI50 [5] [µM] | GI50 (PC-3) [µM] | GI50 (COLO 205) [µM] | GI50 (Malme-3M) [µM] | GI50 (HOP-62) [µM] | GI50 (786-0) [µM] | inhibition [7] [%] | GI50 (MDA-MB-468) [µM] | GI50 [8] [µM] | other results
COc1c(C(=O)/C=C/c2ccc(Cl)cc2)c(O)c(Br)c2occc12 | 2.5 | 3.47 | 5.22 | 3.5 | 4.11 | 6.72 | 3.33 | 2.66 | 87.1 | 28.8 | 1.8 | 6.67 | 2.94 | 1.76 | 2.61 | 6.82 | 2.99 | 5 | 2.13 | 3.43 | GI50 [6]: 2.09 µM
COc1ccccc1/C=C/C(=O)c1c(O)cc2occc2c1OC | > 100 | 23.7 | > 100 | 22.2 | > 100 | > 100 | > 100 | 9.72 | 100 | 89.1 | 7.49 | 16.6 | > 100 | > 100 | 18.9 | 19.3 | 35.3 | 6 | 10.3 | 53.8 | GI50 [9]: 24.3 µM; inhibition of growth at 10 µM [10]: 66%; inhibition of growth at 10 µM (MCF7): 60%; GI50 [11]: 28.2 µM; inhibition of growth at 10 µM (NCI-H460): 61%; GI50 [12]: 38.2 µM; inhibition of growth at 10 µM (CCRF-CEM [13]): 63%
C=CCc1c(O)c(C(=O)/C=C/c2ccc(Cl)cc2)c(OC)c2ccoc12 | 1.79 | 2.88 | 4.88 | 3.25 | 1.89 | 4.7 | 2.07 | 3.33 | 37.1 | 11 | 2.01 | 2.77 | 3.81 | 4.44 | 2.74 | 2.31 | 4.83 | 3 | 2.27 | 3.04 | GI50 [9]: 1.79 µM; GI50 [6]: 2.61 µM; GI50 [11]: 3 µM; GI50 (SR): 2.77 µM; GI50 [12]: 4.02 µM
COc1c2occc2c(OC)c2c(=O)c(CN3CCOCC3)c(/C=C/c3ccc(Cl)cc3)oc12 | 2.85 | 1.9 | 2.54 | 2.81 | 2.69 | 2.85 | 1.24 | 1.78 | 87.1 | 33.1 | 2.41 | 2.01 | 2.5 | 2.76 | 2.24 | 3.24 | 3.09 | 0 | 2.12 | 2.78 | inhibition of growth at 10 µM [10]: 93%; inhibition of growth at 10 µM [14]: 61%; GI50 [6]: 2.84 µM; GI50 [11]: 2.38 µM; inhibition of growth at 10 µM (NCI-H460): 88%; GI50 [12]: 1.9 µM; inhibition of growth at 10 µM (CCRF-CEM [13]): 81%
COc1ccc(-c2cc(=O)c3c(OC)c4ccoc4c(/C=C/C=O)c3o2)cc1 | 13.7 | 1.77 | 5.06 | 4.38 | 18.1 | 18.5 | 1.69 | 1.09 | 72.4 | 26.3 | 3.13 | 3.4 | 2.58 | 27.6 | 3.79 | 2.98 | 16.8 | 0 | 3.58 | 2.83 | GI50 [9]: 4.14 µM; GI50 [6]: 1.84 µM; GI50 [11]: 2.14 µM; GI50 [12]: 10.4 µM
COc1c2ccoc2c(/C=C/C=O)c2oc(-c3ccccc3)cc(=O)c12 | 16.1 | 5.45 | 9.69 | 4.23 | 25.1 | 21.5 | 3.04 | 1.85 | 87.1 | 35.5 | 8.3 | 13.6 | 3.23 | 27.7 | 3.47 | 2.49 | 26.9 | 6 | 7.02 | 2.86 | GI50 [9]: 3.59 µM; GI50 [6]: 2.06 µM; GI50 [11]: 2.88 µM; GI50 [12]: 7.2 µM
COc1c2occc2c(OC)c2c(=O)c(CN3CCOCC3)c(/C=C/c3ccc(N(C)C)cc3)oc12 | 2.62 | 1.86 | 1.65 | 2.22 | 2.2 | 2.83 | 1.09 | 1.17 | 60.2 | 5.24 | 1.39 | 1.82 | 1.69 | 1.66 | 2.08 | 2.33 | 1.93 | 0 | 1.76 | 5.15 | LC50 [2]: 7.61 µM; CC50 (HT-29; [16]): 6.68 µM; inhibition of growth at 10 µM [15]: 87%; CC50 (SK-MEL-5; [16]): 4.99 µM; LC50 (SNB-75): 5.75 µM; CC50 (COLO 205; [16]): 5.87 µM; CC50 (Malme-3M; [16]): 8.65 µM; inhibition of growth at 10 µM [10]: 88%; inhibition of growth at 10 µM [14]: 63%; GI50 [6]: 1.58 µM; inhibition of growth at 10 µM (CCRF-CEM [13]): 95%
C=CCc1c(O)c(C(=O)/C=C/c2ccccc2)c(OC)c2ccoc12 | 1.73 | 2.74 | 3.19 | 2.8 | 3.01 | 4.41 | 2.66 | 2.75 | 41.7 | 11.2 | 1.39 | 2.44 | 3.68 | 5.96 | 5.8 | 5.32 | 4.12 | 0 | 3.07 | 3.13 | GI50 [9]: 1.71 µM; GI50 [6]: 2.17 µM; GI50 [11]: 2.63 µM; GI50 (SR): 2.15 µM; GI50 [12]: 3.9 µM
